In ChEMBL document CHEMBL5661979, “Pharmacological inhibition of BMK1 suppresses tumor growth through promyelocytic leukemia protein” (Cancer Cell, 2010):
The source made the active and inactive calls. The calls are words filed in the database; no cut-off is given here.

Experiments:
[1] = biological target: T1, Ribosomal protein S6 kinase alpha-1 (Homo sapiens, UniProt Q15418); test: Inhibition of RSK1 domain 2 in human HeLa cells lysate at 50 uM pre incubated for 15 mins followed by ATP acyl phosphate probe addition and measured after 10 mins by LC-MS/MS analysis relative to control; type: subcellular; details: time 25.0 min
[2] = biological target: Tyrosine-protein kinase Fyn (Homo sapiens, UniProt P06241); test: Inhibition of FYN in human HeLa cells lysate pre incubated for 15 mins followed by ADP acyl phosphate probe addition and measured after 10 mins by LC-MS/MS analysis; type: subcellular
[3] = biological target: Serine/threonine-protein kinase tousled-like 2 (Homo sapiens, UniProt Q86UE8); test: Inhibition of TLK2 in human HeLa cells lysate at 50 uM pre incubated for 15 mins followed by ADP acyl phosphate probe addition and measured after 10 mins by LC-MS/MS analysis relative to control; type: subcellular; details: time 25.0 min
[4] = biological target: Casein kinase I isoform alpha (Homo sapiens, UniProt P48729); test: Inhibition of CK1alpha in human HeLa cells lysate pre incubated for 15 mins followed by ATP acyl phosphate probe addition and measured after 10 mins by LC-MS/MS analysis; type: subcellular
[5] = biological target: T2, Serine/threonine-protein kinase Sgk3 (Homo sapiens) (UniProt Q96BR1); test: Inhibition of SGK3 in human HeLa cells lysate at 50 uM pre incubated for 15 mins followed by ATP acyl phosphate probe addition and measured after 10 mins by LC-MS/MS analysis relative to control; type: subcellular; details: time 25.0 min
T2 sequence (whole entry): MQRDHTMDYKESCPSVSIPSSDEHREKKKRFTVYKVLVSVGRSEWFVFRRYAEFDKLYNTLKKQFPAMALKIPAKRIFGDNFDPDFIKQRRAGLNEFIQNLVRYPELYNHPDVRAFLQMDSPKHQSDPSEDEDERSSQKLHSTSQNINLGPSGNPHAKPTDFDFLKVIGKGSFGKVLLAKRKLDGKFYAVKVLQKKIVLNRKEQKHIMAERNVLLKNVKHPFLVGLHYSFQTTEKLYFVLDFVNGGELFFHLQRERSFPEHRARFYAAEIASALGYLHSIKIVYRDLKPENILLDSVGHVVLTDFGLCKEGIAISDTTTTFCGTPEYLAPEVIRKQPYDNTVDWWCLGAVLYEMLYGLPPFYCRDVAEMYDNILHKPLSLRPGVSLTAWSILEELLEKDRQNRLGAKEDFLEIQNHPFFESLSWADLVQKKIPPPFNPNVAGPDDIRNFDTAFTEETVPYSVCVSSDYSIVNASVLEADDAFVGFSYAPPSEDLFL

[6] = biological target: T1, Ribosomal protein S6 kinase alpha-1; test: Inhibition of RSK1 domain 2 K2 site in human HeLa cells lysate pre incubated for 15 mins followed by ADP acyl phosphate probe addition and measured after 10 mins by LC-MS/MS analysis; type: subcellular
[7] = biological target: Ribosomal protein S6 kinase alpha-5 (Homo sapiens, UniProt O75582); test: Inhibition of MSK1 domain 1 in human HeLa cells lysate at 50 uM pre incubated for 15 mins followed by ADP acyl phosphate probe addition and measured after 10 mins by LC-MS/MS analysis relative to control; type: subcellular; details: time 25.0 min
[8] = biological target: Mitogen-activated protein kinase kinase kinase 1 (Homo sapiens, UniProt Q13233); test: Inhibition of MAP3K1 in human HeLa cells lysate at 2 uM pre incubated for 15 mins followed by ADP acyl phosphate probe addition and measured after 10 mins by LC-MS/MS analysis relative to control; type: subcellular; details: time 25.0 min
HeLa = test: Antitumor activity against human HeLa cells xenografted in NOD/SCID mouse assessed as decrease in BrdU incorporation in cell nuclei in tumor at 50 mg/kg, ip by fluorescence microscopic analysis; type: functional, organism-based
Method in brief: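 HeLa or LL/2 tumor sections from treated and control xenograft mice were stained with anti-BrdU antibody and DAPI and imaged by fluorescence microscopy. n = 6 mice, 9 slices.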

[9] = Inhibition of NEK6/7 in human HeLa cells lysate pre incubated for 15 mins followed by ATP acyl phosphate probe addition and measured after 10 mins by LC-MS/MS analysis; type: subcellular
Lewis lung carcinoma = test: Antitumor activity against mouse LL2 cells transfected with Ad-BMK1 allografted in C57Bl/6 mouse assessed as reduction tumor growth at 50 mg/kg, ip administered on day 7 post implantation measured after 17 days; type: functional, organism-based; details: time 10.0 day
Method in brief: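 LL/2 cells (1×10^6) were injected s.c. into C57Bl/6 mice; 6 per group. Ad-EV or Ad-BMK1(AEF) was given intratumorally on days 7, 11, 15 and 19. Drug was dosed at 50 mg/kg i.p. twice daily from day 8 to day 20; control groups received carrier solution.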

[10] = biological target: Epidermal growth factor receptor (Homo sapiens, UniProt P00533); test: Inhibition of EGFR in human HeLa cells lysate pre incubated for 15 mins followed by ATP acyl phosphate probe addition and measured after 10 mins by LC-MS/MS analysis; type: subcellular
[11] = biological target: T3, Serine/threonine-protein kinase ULK3 (Homo sapiens) (UniProt Q6PHR2); test: Inhibition of ULK3 in human HeLa cells lysate at 2 uM pre incubated for 15 mins followed by ADP acyl phosphate probe addition and measured after 10 mins by LC-MS/MS analysis relative to control; type: subcellular; details: time 25.0 min
T3 sequence (whole entry): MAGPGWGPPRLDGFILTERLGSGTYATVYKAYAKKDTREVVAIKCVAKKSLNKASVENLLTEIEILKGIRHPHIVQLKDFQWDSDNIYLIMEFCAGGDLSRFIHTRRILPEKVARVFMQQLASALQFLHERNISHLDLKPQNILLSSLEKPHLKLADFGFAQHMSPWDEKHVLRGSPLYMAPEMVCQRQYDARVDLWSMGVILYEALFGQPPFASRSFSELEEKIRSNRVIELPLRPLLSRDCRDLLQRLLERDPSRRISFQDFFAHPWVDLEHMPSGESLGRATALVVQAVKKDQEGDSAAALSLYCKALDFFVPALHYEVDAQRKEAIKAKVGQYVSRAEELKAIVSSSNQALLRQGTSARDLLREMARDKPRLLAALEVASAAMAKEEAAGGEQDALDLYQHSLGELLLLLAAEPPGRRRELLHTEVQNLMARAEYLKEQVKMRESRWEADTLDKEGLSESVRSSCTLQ

Ephrin type-A receptor 2 = Ephrin type-A receptor 2 (Homo sapiens, UniProt P29317); test: Inhibition of EphA2 in human HeLa cells lysate pre incubated for 15 mins followed by ATP acyl phosphate probe addition and measured after 10 mins by LC-MS/MS analysis; type: subcellular
[12] = biological target: Glycogen synthase kinase-3 beta (Homo sapiens, UniProt P49841); test: Inhibition of GSK3B isoform 2 in human HeLa cells lysate at 2 uM pre incubated for 15 mins followed by ATP acyl phosphate probe addition and measured after 10 mins by LC-MS/MS analysis relative to control; type: subcellular; details: time 25.0 min
[13] = biological target: Mitogen-activated protein kinase kinase kinase 4 (Homo sapiens, UniProt Q9Y6R4); test: Inhibition of MAP3K4 in human HeLa cells lysate pre incubated for 15 mins followed by ATP acyl phosphate probe addition and measured after 10 mins by LC-MS/MS analysis; type: subcellular
[14] = biological target: T1, Ribosomal protein S6 kinase alpha-1; test: Inhibition of RSK1 domain 1 in human HeLa cells lysate pre incubated for 15 mins followed by ADP acyl phosphate probe addition and measured after 10 mins by LC-MS/MS analysis; type: subcellular
[15] = biological target: Serine/threonine-protein kinase 10 (Homo sapiens, UniProt O94804); test: Inhibition of LOK in human HeLa cells lysate pre incubated for 15 mins followed by ADP acyl phosphate probe addition and measured after 10 mins by LC-MS/MS analysis; type: subcellular

T1 sequence (Q15418 whole entry, the tested form may be a part): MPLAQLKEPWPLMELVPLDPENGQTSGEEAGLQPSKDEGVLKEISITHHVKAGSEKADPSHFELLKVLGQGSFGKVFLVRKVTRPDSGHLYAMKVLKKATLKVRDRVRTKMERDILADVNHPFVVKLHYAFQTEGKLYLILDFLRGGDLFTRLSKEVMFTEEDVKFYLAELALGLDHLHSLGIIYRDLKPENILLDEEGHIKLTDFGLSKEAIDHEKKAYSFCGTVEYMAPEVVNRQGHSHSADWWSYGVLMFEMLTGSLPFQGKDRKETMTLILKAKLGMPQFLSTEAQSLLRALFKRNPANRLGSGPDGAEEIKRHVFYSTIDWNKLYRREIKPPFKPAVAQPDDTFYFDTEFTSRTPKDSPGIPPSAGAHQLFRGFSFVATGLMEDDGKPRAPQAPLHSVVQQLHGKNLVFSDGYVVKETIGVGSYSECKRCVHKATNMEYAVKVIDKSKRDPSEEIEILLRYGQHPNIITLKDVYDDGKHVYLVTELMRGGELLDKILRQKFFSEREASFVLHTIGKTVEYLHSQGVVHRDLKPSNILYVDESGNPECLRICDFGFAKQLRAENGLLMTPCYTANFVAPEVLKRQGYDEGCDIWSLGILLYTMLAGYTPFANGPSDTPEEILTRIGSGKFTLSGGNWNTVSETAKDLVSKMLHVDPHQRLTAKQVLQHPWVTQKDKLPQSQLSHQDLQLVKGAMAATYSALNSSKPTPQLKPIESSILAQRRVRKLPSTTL
Sequence of Mitogen-activated protein kinase kinase kinase 1 (Q13233 whole entry): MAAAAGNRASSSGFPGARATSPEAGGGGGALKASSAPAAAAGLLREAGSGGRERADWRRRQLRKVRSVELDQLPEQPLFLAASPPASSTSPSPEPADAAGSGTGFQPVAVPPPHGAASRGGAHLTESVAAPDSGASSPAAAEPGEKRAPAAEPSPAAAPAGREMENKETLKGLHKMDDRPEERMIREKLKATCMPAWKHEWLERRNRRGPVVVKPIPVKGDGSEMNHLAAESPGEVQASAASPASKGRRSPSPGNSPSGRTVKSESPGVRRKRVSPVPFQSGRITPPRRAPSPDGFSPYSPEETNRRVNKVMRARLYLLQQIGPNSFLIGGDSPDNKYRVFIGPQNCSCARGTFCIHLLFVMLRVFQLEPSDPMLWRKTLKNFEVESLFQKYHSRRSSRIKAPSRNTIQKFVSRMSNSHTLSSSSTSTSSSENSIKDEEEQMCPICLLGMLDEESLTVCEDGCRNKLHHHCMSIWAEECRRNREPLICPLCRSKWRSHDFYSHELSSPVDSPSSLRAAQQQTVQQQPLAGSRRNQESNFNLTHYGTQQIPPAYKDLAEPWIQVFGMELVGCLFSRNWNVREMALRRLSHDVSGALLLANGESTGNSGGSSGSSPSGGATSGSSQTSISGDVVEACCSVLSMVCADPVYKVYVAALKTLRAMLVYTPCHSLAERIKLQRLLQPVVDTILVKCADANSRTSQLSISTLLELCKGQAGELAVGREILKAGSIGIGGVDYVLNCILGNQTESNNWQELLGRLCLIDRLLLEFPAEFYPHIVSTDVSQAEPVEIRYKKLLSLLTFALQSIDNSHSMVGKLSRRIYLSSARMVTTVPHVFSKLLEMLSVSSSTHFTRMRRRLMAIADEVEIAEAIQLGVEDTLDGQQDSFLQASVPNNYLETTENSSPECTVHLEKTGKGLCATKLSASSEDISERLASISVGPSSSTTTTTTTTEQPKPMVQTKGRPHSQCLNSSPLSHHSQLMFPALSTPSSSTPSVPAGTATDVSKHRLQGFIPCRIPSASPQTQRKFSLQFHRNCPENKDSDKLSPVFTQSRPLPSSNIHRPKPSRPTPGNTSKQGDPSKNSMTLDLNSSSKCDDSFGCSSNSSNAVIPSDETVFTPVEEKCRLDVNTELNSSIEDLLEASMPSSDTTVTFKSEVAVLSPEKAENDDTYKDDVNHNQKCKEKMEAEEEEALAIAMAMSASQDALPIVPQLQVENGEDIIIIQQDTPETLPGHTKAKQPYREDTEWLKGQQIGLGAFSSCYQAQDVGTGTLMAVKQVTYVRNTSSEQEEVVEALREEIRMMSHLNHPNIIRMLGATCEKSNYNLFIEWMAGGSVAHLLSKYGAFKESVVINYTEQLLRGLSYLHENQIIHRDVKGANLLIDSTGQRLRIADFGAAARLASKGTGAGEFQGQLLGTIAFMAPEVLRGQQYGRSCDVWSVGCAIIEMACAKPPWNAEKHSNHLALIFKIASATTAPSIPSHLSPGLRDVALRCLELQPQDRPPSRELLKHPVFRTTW
Sequence of Ribosomal protein S6 kinase alpha-5 (O75582 whole entry, looked up, the tested form may be a part): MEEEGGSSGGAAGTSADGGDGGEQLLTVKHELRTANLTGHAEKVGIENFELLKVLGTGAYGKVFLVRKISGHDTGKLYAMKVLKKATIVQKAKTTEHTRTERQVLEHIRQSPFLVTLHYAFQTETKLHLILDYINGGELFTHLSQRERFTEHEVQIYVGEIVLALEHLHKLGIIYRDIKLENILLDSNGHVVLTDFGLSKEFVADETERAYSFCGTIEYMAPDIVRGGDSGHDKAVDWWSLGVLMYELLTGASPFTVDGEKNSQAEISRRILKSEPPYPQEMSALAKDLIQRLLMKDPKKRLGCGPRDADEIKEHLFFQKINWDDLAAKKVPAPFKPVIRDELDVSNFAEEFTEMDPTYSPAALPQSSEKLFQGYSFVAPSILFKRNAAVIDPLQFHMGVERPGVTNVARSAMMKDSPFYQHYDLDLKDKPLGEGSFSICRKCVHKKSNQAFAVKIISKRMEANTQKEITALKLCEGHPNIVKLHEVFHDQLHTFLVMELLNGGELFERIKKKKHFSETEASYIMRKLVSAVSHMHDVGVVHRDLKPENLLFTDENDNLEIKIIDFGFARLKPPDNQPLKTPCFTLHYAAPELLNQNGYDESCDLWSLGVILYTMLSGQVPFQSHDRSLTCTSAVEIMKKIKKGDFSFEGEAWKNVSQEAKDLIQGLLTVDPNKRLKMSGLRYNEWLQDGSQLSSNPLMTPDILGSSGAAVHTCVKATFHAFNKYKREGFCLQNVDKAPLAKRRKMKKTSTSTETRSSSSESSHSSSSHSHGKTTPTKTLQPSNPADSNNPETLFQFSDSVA
Sequence of Epidermal growth factor receptor (P00533 whole entry): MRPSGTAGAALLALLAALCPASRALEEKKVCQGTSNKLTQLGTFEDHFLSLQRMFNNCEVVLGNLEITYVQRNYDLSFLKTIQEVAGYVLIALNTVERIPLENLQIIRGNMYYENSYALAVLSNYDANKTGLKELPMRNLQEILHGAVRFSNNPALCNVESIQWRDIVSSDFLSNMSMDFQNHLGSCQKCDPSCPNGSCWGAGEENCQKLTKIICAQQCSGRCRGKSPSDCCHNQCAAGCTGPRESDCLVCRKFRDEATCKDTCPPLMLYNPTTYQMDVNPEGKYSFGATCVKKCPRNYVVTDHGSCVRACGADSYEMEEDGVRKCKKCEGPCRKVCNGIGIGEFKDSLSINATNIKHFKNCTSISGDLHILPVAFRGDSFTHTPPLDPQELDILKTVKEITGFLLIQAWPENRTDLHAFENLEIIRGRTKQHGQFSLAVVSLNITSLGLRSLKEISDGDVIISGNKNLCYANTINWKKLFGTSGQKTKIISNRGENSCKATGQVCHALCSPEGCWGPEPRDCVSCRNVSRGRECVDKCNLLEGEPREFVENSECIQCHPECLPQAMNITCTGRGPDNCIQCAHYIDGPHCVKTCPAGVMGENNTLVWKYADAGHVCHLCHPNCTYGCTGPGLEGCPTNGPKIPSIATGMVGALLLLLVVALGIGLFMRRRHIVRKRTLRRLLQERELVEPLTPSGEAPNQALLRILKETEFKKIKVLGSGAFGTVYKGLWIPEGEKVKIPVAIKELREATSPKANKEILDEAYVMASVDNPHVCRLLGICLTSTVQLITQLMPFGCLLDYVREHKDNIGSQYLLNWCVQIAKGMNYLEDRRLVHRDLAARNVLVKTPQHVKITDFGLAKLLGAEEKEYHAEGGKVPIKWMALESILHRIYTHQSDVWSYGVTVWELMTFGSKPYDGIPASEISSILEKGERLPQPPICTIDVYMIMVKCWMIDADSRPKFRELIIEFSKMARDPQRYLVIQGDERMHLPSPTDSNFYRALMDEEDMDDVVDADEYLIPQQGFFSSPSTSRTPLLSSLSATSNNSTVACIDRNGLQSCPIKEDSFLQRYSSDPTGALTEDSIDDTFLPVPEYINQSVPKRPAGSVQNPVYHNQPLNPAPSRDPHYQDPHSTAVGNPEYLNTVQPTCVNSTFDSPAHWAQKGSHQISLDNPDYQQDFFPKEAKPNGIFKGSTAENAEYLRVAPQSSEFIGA
Sequence of Casein kinase I isoform alpha (P48729 whole entry, canonical isoform): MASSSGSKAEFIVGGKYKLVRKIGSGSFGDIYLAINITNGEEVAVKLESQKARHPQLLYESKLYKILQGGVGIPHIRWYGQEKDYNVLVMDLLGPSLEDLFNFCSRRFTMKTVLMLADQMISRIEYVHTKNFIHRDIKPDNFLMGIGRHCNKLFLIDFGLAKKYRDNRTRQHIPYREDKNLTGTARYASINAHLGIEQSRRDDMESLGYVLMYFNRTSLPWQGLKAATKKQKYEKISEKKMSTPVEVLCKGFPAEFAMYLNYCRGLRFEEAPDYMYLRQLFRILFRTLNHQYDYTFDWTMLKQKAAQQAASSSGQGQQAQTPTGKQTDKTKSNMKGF
Sequence of Glycogen synthase kinase-3 beta (P49841 whole entry, looked up, canonical isoform): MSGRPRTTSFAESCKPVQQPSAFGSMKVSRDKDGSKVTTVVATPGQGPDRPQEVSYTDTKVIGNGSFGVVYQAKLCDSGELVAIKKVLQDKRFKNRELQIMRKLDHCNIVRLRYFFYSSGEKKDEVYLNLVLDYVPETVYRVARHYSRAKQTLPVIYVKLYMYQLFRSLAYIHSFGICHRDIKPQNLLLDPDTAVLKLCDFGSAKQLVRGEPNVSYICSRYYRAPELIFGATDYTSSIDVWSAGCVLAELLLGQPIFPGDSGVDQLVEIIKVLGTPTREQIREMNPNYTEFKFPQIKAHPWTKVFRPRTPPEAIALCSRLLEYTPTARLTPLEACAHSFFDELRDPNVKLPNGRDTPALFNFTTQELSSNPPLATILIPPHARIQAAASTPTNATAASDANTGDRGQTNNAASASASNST

Compound: CCOc1cc(N2CCC(O)CC2)ccc1Nc1ncc2c(n1)N(C)c1ccccc1C(=O)N2C
- inhibition [1]: 73.1%
- IC50 [2]: > 50 µM
- inhibition [3]: -2.4%
- IC50 [4]: > 50 µM
- inhibition [5]: -0.9%
- IC50 [6]: 31 µM
- inhibition [7]: 6.4%
- inhibition [8]: 11.5%
- Activity (HeLa): Active
- IC50 [9]: > 50 µM
- Activity (Lewis lung carcinoma): Active
- IC50 [10]: > 50 µM
- inhibition [11]: 18.8%
- IC50 (Ephrin type-A receptor 2): > 50 µM
- inhibition [12]: 7.8%
- IC50 [13]: > 50 µM
- IC50 [14]: > 50 µM
- IC50 [15]: > 50 µM
